According to ChEMBL document CHEMBL1137356, “Tricyclic imidazoline derivatives as potent and selective adenosine A1 receptor antagonists” (J Med Chem, 2006):
Converted amounts (≈) assume the structure as drawn.

Columns and labels:
[1] = target: Adenosine receptors; A1 & A2b (Homo sapiens) (UniProt P30542+P29275); test: Selectivity for human adenosine A1 receptor over adenosine A2B receptor; type: protein assay
[2] = target: Adenosine receptor A2a (Rattus norvegicus) (UniProt P30543); test: Displacement of [3H]ZM-241385 from adenosine A2A receptor in rat striatal membrane at 10 uM relative to control; type: cell membranes; conditions: Striatum
[3] = target: Adenosine receptors; A1 & A2a (Homo sapiens) (UniProt P30542+P29274); test: Selectivity for human adenosine A1 receptor over adenosine A2A receptor; type: protein assay
Adenosine receptor A1 [4] = target: T1, Adenosine receptor A1 (Rattus norvegicus, UniProt P25099); test: Displacement of [3H]DPCPX from adenosine A1 receptor in rat cerebral cortex; type: tissue-based
T1 sequence (P25099 whole entry): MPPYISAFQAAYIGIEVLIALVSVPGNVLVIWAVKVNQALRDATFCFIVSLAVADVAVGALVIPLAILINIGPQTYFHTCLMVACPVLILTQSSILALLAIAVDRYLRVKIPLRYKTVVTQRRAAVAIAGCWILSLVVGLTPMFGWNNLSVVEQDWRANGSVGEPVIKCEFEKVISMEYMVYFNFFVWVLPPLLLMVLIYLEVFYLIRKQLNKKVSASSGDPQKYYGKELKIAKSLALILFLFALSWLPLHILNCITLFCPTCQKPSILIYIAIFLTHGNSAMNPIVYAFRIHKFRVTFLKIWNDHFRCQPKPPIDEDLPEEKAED
How it was run: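 Rat brain membranes (cerebral cortex for A1, striatum for A2A) homogenized in 10 mM EDTA/10 mM Na-HEPES pH 7.4 with protease inhibitors, washed, stored at -80 °C. 40-70 µg protein incubated in triplicate with radioligand plus seven competitor concentrations in HEPES/EDTA buffer with 2 units/mL adenosine deaminase, 2.5 h, 21 °C. A1: [3H]DPCPX 2 nM, nonspecific with 10 µM NECA; A2A: [3H]ZM241385 0.5-1.2 nM, nonspecific with 10 µM XAC. GF/C filtration; single-site fit, Cheng-Prusoff Ki.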

Rattus norvegicus [5] = test: Volume of distribution in rat at 1 mg/kg, po; type: ADME, organism-based; design: dose 1 mg/kg, route oral; conditions: in vivo
How it was run: (§1)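 Rats given 1 mg/kg orally and intravenously to obtain pharmacokinetic parameters.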

Rattus norvegicus [6] = test: Sodium excretion level in po dosed rat diuresis model; type: ADME, organism-based
How it was run: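 Rats held in metabolic cages and dosed by gavage as 0.5% cmc suspension at several doses; urine collected for 4 h and sodium excretion (UNaV) measured.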

[7] = (§2) AUC(last) in rat at 1 mg/kg, po; type: ADME, organism-based, Plasma; design: time 0 - last, dose 1 mg/kg, route oral; conditions: plasma; how it was run: as §1
[8] = Oral bioavailability in rat at 1 mg/kg, iv and po; type: ADME, organism-based; conditions: in vivo; how it was run: as §1
[9] = Clearance in rat at 1 mg/kg, po; type: ADME, organism-based; design: dose 1 mg/kg, route oral; conditions: in vivo; how it was run: as §1
[10] = Half life in rat 1 mg/kg, po; type: ADME, organism-based; design: dose 1 mg/kg, route oral; conditions: in vivo; how it was run: as §1
Adenosine receptor A2b = target: T2, Adenosine receptor A2b (Homo sapiens, UniProt P29275); test: Displacement of [125I]3-(4-aminobenzyl)-8-phenyloxyacetate-1-propyl-xanthine from human adenosine A2B receptor
T2 sequence (P29275 whole entry): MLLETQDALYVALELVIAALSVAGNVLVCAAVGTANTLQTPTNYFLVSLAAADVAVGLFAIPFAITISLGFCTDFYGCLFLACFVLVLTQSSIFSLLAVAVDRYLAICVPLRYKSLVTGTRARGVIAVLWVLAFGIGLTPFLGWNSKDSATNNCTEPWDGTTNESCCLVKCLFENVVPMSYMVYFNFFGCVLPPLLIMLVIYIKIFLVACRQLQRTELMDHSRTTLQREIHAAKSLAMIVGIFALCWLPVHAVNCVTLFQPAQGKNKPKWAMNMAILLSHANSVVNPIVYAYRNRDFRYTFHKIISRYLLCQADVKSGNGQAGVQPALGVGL

Adenosine receptor A1 [11] = target: T3, Adenosine receptor A1 (Homo sapiens, UniProt P30542); test: Displacement of [125I]ABA from human adenosine A1 receptor
T3 sequence (P30542 whole entry): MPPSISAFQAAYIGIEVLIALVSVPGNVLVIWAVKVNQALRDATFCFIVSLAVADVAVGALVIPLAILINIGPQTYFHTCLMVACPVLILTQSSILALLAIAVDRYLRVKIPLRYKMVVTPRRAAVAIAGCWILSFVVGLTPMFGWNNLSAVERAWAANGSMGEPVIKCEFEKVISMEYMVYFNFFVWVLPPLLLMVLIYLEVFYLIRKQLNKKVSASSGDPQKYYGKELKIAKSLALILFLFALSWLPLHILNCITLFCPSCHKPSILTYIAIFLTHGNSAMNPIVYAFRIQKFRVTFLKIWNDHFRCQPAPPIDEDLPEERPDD

Adenosine receptor A3 = target: T4, Adenosine receptor A3 (Homo sapiens, UniProt P0DMS8); test: Displacement of [125I]ABA from human adenosine A3 receptor
T4 sequence (P0DMS8 whole entry): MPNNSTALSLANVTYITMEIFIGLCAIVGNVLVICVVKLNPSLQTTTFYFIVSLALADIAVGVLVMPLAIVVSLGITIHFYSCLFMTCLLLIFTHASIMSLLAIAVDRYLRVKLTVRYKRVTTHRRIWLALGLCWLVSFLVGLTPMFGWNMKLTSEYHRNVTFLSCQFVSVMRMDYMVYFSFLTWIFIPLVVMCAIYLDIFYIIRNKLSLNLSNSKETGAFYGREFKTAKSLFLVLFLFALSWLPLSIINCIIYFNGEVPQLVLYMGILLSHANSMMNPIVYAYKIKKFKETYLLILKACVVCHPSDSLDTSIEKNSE

Adenosine receptor A2a = Adenosine receptor A2a (Homo sapiens, UniProt P29274); test: Displacement of [125I]ZM-241385 from human adenosine A2A receptor
[12] = Aqueous solubility of the compound; type: physicochemical
Rattus norvegicus [13] = test: as §2; type: ADME, organism-based, Plasma; design: time 0 - last, dose 1 mg/kg, route oral; conditions: in vivo; how it was run: as §1

Sequence of Adenosine receptor A2a (Rattus norvegicus) (P30543 whole entry): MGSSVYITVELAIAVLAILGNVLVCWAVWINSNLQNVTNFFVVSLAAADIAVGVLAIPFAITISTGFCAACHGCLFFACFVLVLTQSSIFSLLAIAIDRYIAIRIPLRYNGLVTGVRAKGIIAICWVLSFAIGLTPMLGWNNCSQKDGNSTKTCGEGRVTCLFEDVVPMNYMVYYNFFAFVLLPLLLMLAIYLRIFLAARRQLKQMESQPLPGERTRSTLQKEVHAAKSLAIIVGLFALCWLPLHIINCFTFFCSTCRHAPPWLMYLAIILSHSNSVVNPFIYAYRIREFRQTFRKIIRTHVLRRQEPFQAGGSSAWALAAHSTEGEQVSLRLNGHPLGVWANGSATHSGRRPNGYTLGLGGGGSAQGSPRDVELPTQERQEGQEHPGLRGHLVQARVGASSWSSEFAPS
Sequence of Adenosine receptor A2a (P29274 whole entry): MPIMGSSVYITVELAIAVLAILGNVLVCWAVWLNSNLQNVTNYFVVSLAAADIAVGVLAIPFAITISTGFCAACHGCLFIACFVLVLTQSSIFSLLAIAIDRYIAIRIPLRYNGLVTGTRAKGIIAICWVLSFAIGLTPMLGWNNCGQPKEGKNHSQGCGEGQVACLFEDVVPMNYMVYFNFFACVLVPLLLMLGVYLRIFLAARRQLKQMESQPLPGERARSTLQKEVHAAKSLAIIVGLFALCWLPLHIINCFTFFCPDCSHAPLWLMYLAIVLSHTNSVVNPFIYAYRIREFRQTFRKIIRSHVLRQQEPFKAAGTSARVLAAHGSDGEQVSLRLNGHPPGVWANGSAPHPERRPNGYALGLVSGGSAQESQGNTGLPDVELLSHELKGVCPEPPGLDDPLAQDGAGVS

**Q.** For `CCCN1C(=O)N2C[C@@H](C(C)C)N=C2c2[nH]c(C34CCC(CCC(=O)O)(CC3)CC4)nc21` [listing 1 of 2 here], which Ratio Ki [1] is on record?
**A.** 69

**Q.** What about the Activity [2] of the same molecule?
**A.** 74%

**Q.** And the Ratio Ki [3]?
**A.** 400

**Q.** With `CCCN1C(=O)N2C(=NC[C@@H]2C)c2[nH]c(C34CCC(O)(CC3)CC4)nc21` as the molecule, how does the Ki (Adenosine receptor A1 [4]) read?
**A.** 69 nM

**Q.** For `CCCn1c(=O)c2nc(C34CCC(CCC(=O)O)(CC3)CC4)[nH]c2n(CCC)c1=O.Cl`, which Vdss (Rattus norvegicus [5]) is on record?
**A.** 0.3 L/kg

**Q.** What about the ED50 (Rattus norvegicus [6]) of the same molecule?
**A.** 0.01 mg/kg

**Q.** What about the AUC(0-t) [7] of the same molecule?
**A.** 10000 ng·h/mL

**Q.** And the bioavailability [8]?
**A.** 99%

**Q.** What about the CL/F [9] of the same molecule?
**A.** 1.6 mL/min/kg

**Q.** What about the half-life [10] of the same molecule?
**A.** 3.1 h

**Q.** With `CCCN1C(=O)N2C[C@@H](CC)N=C2c2[nH]c(C34CCC(C(=O)O)(CC3)CC4)nc21` as the molecule, how does the Activity [2] read?
**A.** 48%

**Q.** For `CCCN1C(=O)N2C[C@H](C(C)CC)N=C2c2[nH]c(C34CCC(O)(CC3)CC4)nc21` (stereo partly specified), which Activity [2] is on record?
**A.** 91%

**Q.** And the Ki (Adenosine receptor A1 [4])?
**A.** 14 nM

**Q.** What does the source list for `CCCN1C(=O)N2C[C@@H](C(C)C)N=C2c2[nH]c(C34CCC(O)(CC3)CC4)nc21.Cl`?
**A.** Vdss (Rattus norvegicus [5]): 1.7 L/kg; ED50 (Rattus norvegicus [6]): 0.01 mg/kg; AUC(0-t) [7]: 810 ng·h/mL; bioavailability [8]: 54%; CL/F [9]: 21 mL/min/kg; half-life [10]: 2.9 h

**Q.** Which Ki (Adenosine receptor A1 [4]) does the source give for `CCCN1C(=O)N2CC[C@@H](C)N=C2c2[nH]c(C34CCC(O)(CC3)CC4)nc21` here?
**A.** > 250 nM

**Q.** What does the source list for `CCCn1c(=O)c2[nH]c(C34CCC(O)(CC3)CC4)nc2n(CCC)c1=O`?
**A.** Ki (Adenosine receptor A2b): 430 nM; Ki (Adenosine receptor A1 [11]): 2 nM; Ki (Adenosine receptor A3): > 1000 nM; Ki (Adenosine receptor A2a): 550 nM; Ki (Adenosine receptor A1 [4]): 0.6 nM; solubility [12]: 100 µg/mL (≈ 277 µM)

**Q.** For `CCCN1C(=O)N2C[C@@H](Cc3ccccc3)N=C2c2[nH]c(C34CCC(O)(CC3)CC4)nc21`, which Activity [2] is on record?
**A.** 84%

**Q.** Which results are given for `CCCN1C(=O)N2C[C@@H](C(C)C)N=C2c2[nH]c(C34CCC(CCC(=O)O)(CC3)CC4)nc21` [listing 2 of 2 here]?
**A.** Ki (Adenosine receptor A2b): 3100 nM; Ki (Adenosine receptor A1 [11]): 45 nM; Ki (Adenosine receptor A3): > 10000 nM; Ki (Adenosine receptor A2a): 18000 nM

**Q.** Which Vdss (Rattus norvegicus [5]) does the source give for `CCCN1C(=O)N2C[C@@H](C(C)C)N=C2c2[nH]c(C34CCC(CCC(=O)O)(CC3)CC4)nc21.Cl` here?
**A.** 0.9 L/kg

**Q.** What about the ED50 (Rattus norvegicus [6]) of the same molecule?
**A.** 0.01 mg/kg

**Q.** And the AUC (Rattus norvegicus [13])?
**A.** 2600 ng·h/mL

**Q.** And the bioavailability [8]?
**A.** 77%

**Q.** And the half-life [10]?
**A.** 3.1 h

**Q.** Which Ratio Ki [1] does the source give for `CCCN1C(=O)N2C[C@@H](CC)N=C2c2[nH]c(C34CCC(O)(CC3)CC4)nc21` here?
**A.** 26

**Q.** What about the Ratio Ki [3] of the same molecule?
**A.** 200

**Q.** For `CCCN1C(=O)N2C(=NC[C@H]2C)c2[nH]c(C34CCC(O)(CC3)CC4)nc21`, which Ki (Adenosine receptor A1 [4]) is on record?
**A.** 51 nM

**Q.** With `CCCn1c(=O)c2nc(C34CCC(O)(CC3)CC4)[nH]c2n(CCC)c1=O` as the molecule, how does the Ratio Ki [1] read?
**A.** 215

**Q.** And the Ratio Ki [3]?
**A.** 275
